Measured values taken from ChEMBL document CHEMBL1914395, “Design, synthesis, and biological evaluation of callophycin A and analogues as potential chemopreventive and anticancer agents” (Bioorg Med Chem, 2011).

What was measured:
[1] = biological target: T1, Nitric oxide synthase, inducible (Mus musculus) (UniProt P29477); assay: Inhibition of iNOS-mediated nitric oxide production in LPS-stimulated mouse RAW 264.7 cells at 50 uM pretreated 15 mins before LPS challenge measured after 20 hrs relative to control; type: cell-based
T1 sequence (whole entry): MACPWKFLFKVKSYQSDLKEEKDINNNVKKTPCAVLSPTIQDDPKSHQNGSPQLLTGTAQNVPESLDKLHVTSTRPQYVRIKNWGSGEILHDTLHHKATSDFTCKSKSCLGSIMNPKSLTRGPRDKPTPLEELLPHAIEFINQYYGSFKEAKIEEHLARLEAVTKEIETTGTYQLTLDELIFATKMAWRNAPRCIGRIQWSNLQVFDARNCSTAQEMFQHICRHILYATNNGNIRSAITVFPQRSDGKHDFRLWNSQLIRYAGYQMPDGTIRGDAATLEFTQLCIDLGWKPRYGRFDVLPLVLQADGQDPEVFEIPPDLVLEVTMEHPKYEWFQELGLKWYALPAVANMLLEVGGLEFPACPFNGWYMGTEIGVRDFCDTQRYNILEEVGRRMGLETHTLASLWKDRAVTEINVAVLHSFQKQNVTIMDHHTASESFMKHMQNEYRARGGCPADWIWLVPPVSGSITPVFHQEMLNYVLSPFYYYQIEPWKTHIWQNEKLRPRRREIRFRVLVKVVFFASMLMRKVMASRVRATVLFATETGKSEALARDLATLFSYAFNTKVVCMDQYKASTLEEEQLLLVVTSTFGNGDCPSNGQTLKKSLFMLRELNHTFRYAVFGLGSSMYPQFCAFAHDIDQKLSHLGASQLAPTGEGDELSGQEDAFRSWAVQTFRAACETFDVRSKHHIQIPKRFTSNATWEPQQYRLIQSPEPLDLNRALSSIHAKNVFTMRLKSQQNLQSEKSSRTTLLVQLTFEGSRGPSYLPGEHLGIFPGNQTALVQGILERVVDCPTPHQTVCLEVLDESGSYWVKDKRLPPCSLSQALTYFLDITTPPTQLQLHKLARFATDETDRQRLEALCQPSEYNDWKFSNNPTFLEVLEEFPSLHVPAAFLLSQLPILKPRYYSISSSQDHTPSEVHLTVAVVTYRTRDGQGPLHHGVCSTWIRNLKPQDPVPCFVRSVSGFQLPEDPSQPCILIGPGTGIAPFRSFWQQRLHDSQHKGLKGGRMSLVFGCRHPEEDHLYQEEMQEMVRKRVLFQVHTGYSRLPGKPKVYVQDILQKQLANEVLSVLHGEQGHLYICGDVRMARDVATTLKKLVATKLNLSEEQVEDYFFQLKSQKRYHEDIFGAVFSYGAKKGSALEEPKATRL
Summary of the method: (§1)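 RAW 264.7 cells cultured 24 h at 37°C, then given serially diluted compounds for 15 min before LPS (1 μg/mL) for 20 h. Nitrite in the medium measured with Griess reagent at 540 nm against a sodium nitrite standard curve. Cytotoxicity checked by SRB under the same conditions.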

HEK293 [2] = assay: Inhibition of TNF-alpha-induced NFkappaB activation in human HEK293 cells assessed as cell survival at 50 uM after 6 hrs by luciferase assay relative to control; type: cell-based
[3] = biological target: NAD(P)H dehydrogenase [quinone] 1 (Mus musculus) (UniProt Q64669); assay: Induction of quinone reductase 1 activity in mouse Hepa-1c1c7 cells assessed as cell survival at 50 uM by MTT assay relative to control; type: cell-based
Sequence of NAD(P)H dehydrogenase [quinone] 1 (Mus musculus) (Q64669 whole entry): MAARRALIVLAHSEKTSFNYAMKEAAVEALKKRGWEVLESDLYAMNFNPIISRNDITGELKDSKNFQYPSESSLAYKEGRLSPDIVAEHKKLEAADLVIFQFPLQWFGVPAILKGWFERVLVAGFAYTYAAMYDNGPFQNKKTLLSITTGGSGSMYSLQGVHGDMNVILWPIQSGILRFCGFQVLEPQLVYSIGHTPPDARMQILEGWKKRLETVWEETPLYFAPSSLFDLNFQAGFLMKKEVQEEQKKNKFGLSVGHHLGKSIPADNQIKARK

[4] = biological target: T2, Nitric oxide synthase, inducible (Mus musculus, UniProt P29477); assay: Inhibition of iNOS-mediated nitric oxide production in LPS-stimulated mouse RAW 264.7 cells pretreated 15 mins before LPS challenge measured after 20 hrs relative to control; type: cell-based; summary of the method: as §1
T2 sequence (P29477 whole entry): T1 sequence (whole entry)

MCF7 [5] = assay: Antiproliferative activity against human MCF7 cells after 72 hrs by SRB assay; type: functional, cell-based; conditions: MCF7, 72 h
Summary of the method: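 MCF7 cells, 1 × 10^4 per well, plated directly onto compounds and incubated 72 h at 37°C, 5% CO2. Fixed with 10% TCA, stained with 0.4% SRB in 1% acetic acid. Bound dye dissolved in 10 mM Tris pH 10.0, absorbance read at 515 nm. Survival expressed relative to DMSO-treated controls.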

HEK293 [6] = assay: Inhibition of TNF-alpha-induced NFkappaB activation in human HEK293 cells at 50 uM after 6 hrs by luciferase assay relative to control; type: cell-based
Summary of the method: (§2)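 Cells incubated 6 h with TNFα plus test compound, then luciferase activity measured. Results expressed as percent of TNFα-treated control. Screening concentration 50 μM.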

Aromatase [7] = biological target: T3, Aromatase (Homo sapiens, UniProt P11511); assay: Inhibition of aromatase at 50 uM after 10 mins preincubation by plate reader relative to control
T3 sequence (P11511 whole entry): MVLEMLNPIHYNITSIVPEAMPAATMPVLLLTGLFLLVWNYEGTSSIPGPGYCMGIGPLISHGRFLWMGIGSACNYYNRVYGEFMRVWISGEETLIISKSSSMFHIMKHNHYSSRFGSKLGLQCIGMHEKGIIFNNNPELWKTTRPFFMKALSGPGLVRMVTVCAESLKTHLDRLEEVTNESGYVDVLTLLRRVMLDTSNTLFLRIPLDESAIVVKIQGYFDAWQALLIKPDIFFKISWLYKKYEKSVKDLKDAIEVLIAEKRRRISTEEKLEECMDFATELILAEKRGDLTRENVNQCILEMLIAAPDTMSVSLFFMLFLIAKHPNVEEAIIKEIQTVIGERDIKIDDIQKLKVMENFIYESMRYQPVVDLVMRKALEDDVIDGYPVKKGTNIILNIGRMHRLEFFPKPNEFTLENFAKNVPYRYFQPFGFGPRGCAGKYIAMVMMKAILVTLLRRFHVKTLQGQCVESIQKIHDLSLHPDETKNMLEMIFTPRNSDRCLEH
Summary of the method: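 CYP19 enzyme. Compound pre-incubated 10 min with an NADPH-regenerating system (NADP+, glucose 6-phosphate, G6PDH, MgCl2, albumin) in 50 mM potassium phosphate pH 7.4. Enzyme and 0.4 μM dibenzylfluorescein substrate then added, 30 min at 37 °C. Quenched with 2 N NaOH and incubated a further 2 h at 37 °C. Fluorescence read at ex 485/em 530 nm. Compound tested at 50 μM.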

[8] = Inhibition of TNF-alpha-induced NFkappaB activation in human HEK293 cells after 6 hrs by luciferase assay; type: cell-based; conditions: HEK293, 6 h; summary of the method: as §2
MCF7 [9] = assay: Antiproliferative activity against human MCF7 cells assessed as survival at 50 uM after 72 hrs by SRB assay relative to control; type: functional; conditions: MCF7, 72 h, read-out: Survival
Summary of the method: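 MCF7 cells (1 × 10^4 per well) were plated onto compound and kept at 37°C, 5% CO2 for 72 h. Cells were fixed in 10% TCA for 30 min and stained with 0.4% SRB in 1% acetic acid for 30 min. Bound dye was dissolved in 10 mM Tris (pH 10.0) and read at 515 nm. Survival is given as % of DMSO-treated controls, screened at 50 μM.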

[10] = biological target: NAD(P)H dehydrogenase [quinone] 1 (Mus musculus) (UniProt Q64669); assay: Induction of quinone reductase 1 activity in mouse Hepa-1c1c7 cells at 50 uM by MTT assay relative to untreated control; type: cell-based
Summary of the method: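 Hepa 1c1c7 murine hepatoma cells treated with compound at 50 μM. QR1 measured by NADPH-dependent, menadiol-mediated reduction of MTT to formazan. Protein measured by crystal violet staining of identical plates. Specific activity is nmol formazan per mg protein per min. Induction ratio is treated versus DMSO-treated control.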

[11] = biological target: T1, Nitric oxide synthase, inducible (Mus musculus); assay: Inhibition of iNOS-mediated nitric oxide production in LPS-stimulated mouse RAW 264.7 cells assessed as cell survival at 50 uM pretreated 15 mins before LPS challenge measured after 20 hrs relative to control; type: cell-based
Summary of the method: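 RAW 264.7 cells were incubated at 37°C, 5% CO2 for 24 h. They were then exposed to compound for 15 min before LPS (1 μg/mL) was added for 20 h. Cytotoxicity was measured by SRB staining under the same conditions. Survival is expressed as % relative to vehicle-treated controls at 50 μM.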

Aromatase [12] = biological target: T3, Aromatase; assay: Inhibition of aromatase after 10 mins preincubation by plate reader relative to control
[13] = biological target: NAD(P)H dehydrogenase [quinone] 1 (Mus musculus) (UniProt Q64669); assay: Induction of quinone reductase 1 in mouse Hepa 1c1c7 cells assessed as concentration of compound required to double enzyme activity by MTT assay; type: cell-based
Summary of the method: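 Dose-response in Hepa 1c1c7 cells, run for substances with induction ratio >2 at 50 μM. QR1 activity measured as menadiol-mediated, NADPH-dependent MTT reduction to formazan, normalised to crystal violet protein content. CD is the concentration that doubles specific activity relative to DMSO control.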

COC(=O)[C@H]1Cc2c([nH]c3ccccc23)CN1C(=O)NCCc1ccccc1
inhibition [1]: 66.2% | Survival (HEK293 [2]): 108% | Survival [3]: 51.7% | IC50 [4]: 11 µM | IC50 (MCF7 [5]): 27.7 µM | inhibition (HEK293 [6]): 81.7% | inhibition at 50 µM (Aromatase [7]): 24.6% | IC50 [8]: 13.3 µM | viability at 50 µM (MCF7 [9]): 4.3% | Ratio [10]: 1.5 | Survival [11]: 66.1%

COC(=O)[C@@H]1Cc2c([nH]c3ccccc23)CN1C(=O)NC12CC3CC(CC(C3)C1)C2
inhibition [1]: 64.1% | Survival (HEK293 [2]): 139% | Survival [3]: 78.1% | IC50 [4]: 13.4 µM | IC50 (MCF7 [5]): 36.9 µM | inhibition (HEK293 [6]): 60.7% | inhibition at 50 µM (Aromatase [7]): 30.3% | IC50 [8]: 10.2 µM | viability at 50 µM (MCF7 [9]): 37.6% | Ratio [10]: 0.9 | Survival [11]: 66.7%

COC(=O)[C@@H]1Cc2c([nH]c3ccccc23)CN1Cc1ccc(O)cc1
inhibition [1]: 62.1% | Survival (HEK293 [2]): 96% | Survival [3]: 91.7% | IC50 [4]: 38.8 µM | inhibition (HEK293 [6]): 47.8% | inhibition at 50 µM (Aromatase [7]): 46.1% | viability at 50 µM (MCF7 [9]): 94.7% | Ratio [10]: 1.3 | Survival [11]: 75.5% | IC50 (Aromatase [12]): 57.4 µM

O=C(O)[C@@H]1Cc2c([nH]c3ccccc23)CN1Cc1ccc(O)cc1
inhibition [1]: 16% | Survival (HEK293 [2]): 102% | Survival [3]: 88.3% | inhibition (HEK293 [6]): 55% | inhibition at 50 µM (Aromatase [7]): 57.9% | viability at 50 µM (MCF7 [9]): 85.2% | Ratio [10]: 1.7 | Survival [11]: 90.3% | IC50 (Aromatase [12]): 10.5 µM

COC(=O)[C@H]1Cc2c([nH]c3ccccc23)CN1C(=O)NC12CC3CC(CC(C3)C1)C2
inhibition [1]: 64.7% | Survival (HEK293 [2]): 110% | Survival [3]: 30.6% | IC50 [4]: 11.7 µM | IC50 (MCF7 [5]): 14.7 µM | inhibition (HEK293 [6]): 36.5% | inhibition at 50 µM (Aromatase [7]): 39.9% | viability at 50 µM (MCF7 [9]): 9.9% | Ratio [10]: 0.4 | Survival [11]: 63.2%

COC(=O)[C@H]1Cc2c([nH]c3ccccc23)CN1C(=O)NC1CCCCC1
inhibition [1]: 55% | Survival (HEK293 [2]): 101% | Survival [3]: 71.8% | IC50 [4]: 41.6 µM | IC50 (MCF7 [5]): 18.4 µM | inhibition (HEK293 [6]): 20.9% | inhibition at 50 µM (Aromatase [7]): 24.4% | viability at 50 µM (MCF7 [9]): 5.3% | Ratio [10]: 1 | Survival [11]: 83.8%

CCCCCNC(=O)N1Cc2[nH]c3ccccc3c2C[C@H]1C(=O)OC
inhibition [1]: 8.7% | CD [13]: 3.8 µM | Survival (HEK293 [2]): 110% | Survival [3]: 7.8% | IC50 (MCF7 [5]): 38.4 µM | inhibition (HEK293 [6]): 35.5% | inhibition at 50 µM (Aromatase [7]): -0.04% | viability at 50 µM (MCF7 [9]): 40.3% | Ratio [10]: 4.9 | Survival [11]: 94.9%
